Assay results: ChEMBL document CHEMBL1141653, “New bis(2-aminoimidazoline) and bisguanidine DNA minor groove binders with potent in vivo antitrypanosomal and antiplasmodial activity” (J Med Chem, 2008)

Tests used:
[1] = test system: Ferriprotoporphyrin IX; test: Inhibition of ferriprotoporphyrin 9 biomineralization; assay type: functional
Procedure, shortened: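 β-Hematin formation: hemin chloride (0.5 mg/mL in DMSO) with 0.5 M sodium acetate pH 4.4 and drug dilutions, 37 °C for 18–24 h. Pellet washed with DMSO, dissolved in 0.1 N NaOH, A405 read. Percent inhibition relative to solvent control. IC₅₀ derived, or percent inhibition at 1 mg/mL (highest concentration) given when no IC₅₀.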

[2] = test system: Plasmodium berghei (ANKA); test: Antiplasmodial activity as survival against Plasmodium berghei ANKA infection in NMRI mice (Mus musculus) at 10 mg/kg intraperitoneal dose for 4 days
[3] = test system: Plasmodium berghei (ANKA); test: Antiplasmodial activity against parasitemia in Plasmodium berghei ANKA infected NMRI mice (Mus musculus) at 5 mg/kg intraperitoneal dose after 4 days
[4] = test system: Plasmodium berghei (ANKA); test: Antiplasmodial activity against parasitemia in Plasmodium berghei ANKA infected NMRI mice (Mus musculus) at 10 mg/kg intraperitoneal dose after 4 days
[5] = test system: Plasmodium berghei (ANKA); test: Antiplasmodial activity as survival against Plasmodium berghei ANKA infection in NMRI mice (Mus musculus) assessed at 5 mg/kg intraperitoneal dose for 4 days

SMILES: CCN(CC)CCCC(C)Nc1ccnc2cc(Cl)ccc12 (stereo not given) [CHLOROQUINE]
- IC50 [1]: 17.9 µM
- Survival [2]: 20 days
- Activity [3]: 99.6%
- Activity [4]: 99.6%
- Survival [5]: 9 days
